In ChEMBL document CHEMBL1152173, “Synthesis and in vitro evaluation of the antifungal activities of dihydropyrimidinones” (2008):
Converted amounts (≈) assume the structure as drawn. The source made the active and inactive calls. The calls are words filed in the database; no cut-off is given here.

Key:
Trichoderma koningii [1] = test: Antifungal activity against Trichoderma koningii assessed as radial growth at 1% after 72 hrs by poison food technique of Flack relative to control; format: functional
In short: (§1)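 Acetone stock added to molten sterilized PDA to final 0.5–7%, plated in 90 mm dishes with compound-free plates as control. Each plate was inoculated with a 9 mm disc from a 4-day-old culture, incubated at 25 ± 1 °C, and colony diameter measured at 24 h intervals. % inhibition = (control − treatment)/control × 100; three replicates averaged.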

Trichoderma koningii [2] = test: Antifungal activity against Trichoderma koningii assessed as radial growth at 3% after 72 hrs by poison food technique of Flack relative to control; format: functional; in short: as §1
Trichoderma koningii [3] = test: Antifungal activity against Trichoderma koningii assessed as radial growth at 5% after 72 hrs by poison food technique of Flack relative to control; format: functional; in short: as §1
Trichoderma koningii [4] = test: Antifungal activity against Trichoderma koningii assessed as radial growth at 7% after 72 hrs by poison food technique of Flack relative to control; format: functional; in short: as §1
Trichoderma hamatum [5] = test: Antifungal activity against Trichoderma hamatum assessed as radial growth at 0.5% after 24 hrs by poison food technique of Flack relative to control; format: functional
Trichoderma hamatum [6] = test: Antifungal activity against Trichoderma hamatum assessed as radial growth at 1% after 24 hrs by poison food technique of Flack relative to control; format: functional
Trichoderma hamatum [7] = test: Antifungal activity against Trichoderma hamatum assessed as radial growth at 3% after 24 hrs by poison food technique of Flack relative to control; format: functional
Trichoderma hamatum [8] = test: Antifungal activity against Trichoderma hamatum assessed as radial growth at 5% after 24 hrs by poison food technique of Flack relative to control; format: functional; in short: as §1
Trichoderma hamatum [9] = test: Antifungal activity against Trichoderma hamatum assessed as radial growth at 7% after 24 hrs by poison food technique of Flack relative to control; format: functional; in short: as §1
Trichoderma hamatum [10] = test: Antifungal activity against Trichoderma hamatum assessed as radial growth at 0.5% after 48 hrs by poison food technique of Flack relative to control; format: functional
Trichoderma hamatum [11] = test: Antifungal activity against Trichoderma hamatum assessed as radial growth at 1% after 48 hrs by poison food technique of Flack relative to control; format: functional
Trichoderma hamatum [12] = test: Antifungal activity against Trichoderma hamatum assessed as radial growth at 3% after 48 hrs by poison food technique of Flack relative to control; format: functional
Trichoderma hamatum [13] = test: Antifungal activity against Trichoderma hamatum assessed as radial growth at 0.5% after 72 hrs by poison food technique of Flack relative to control; format: functional
Trichoderma hamatum [14] = test: Antifungal activity against Trichoderma hamatum assessed as radial growth at 1% after 72 hrs by poison food technique of Flack relative to control; format: functional
Trichoderma hamatum [15] = test: Antifungal activity against Trichoderma hamatum assessed as radial growth at 3% after 72 hrs by poison food technique of Flack relative to control; format: functional
Trichoderma hamatum [16] = test: Antifungal activity against Trichoderma hamatum assessed as radial growth at 5% after 72 hrs by poison food technique of Flack relative to control; format: functional; in short: as §1
Trichoderma hamatum [17] = test: Antifungal activity against Trichoderma hamatum assessed as radial growth at 7% after 72 hrs by poison food technique of Flack relative to control; format: functional; in short: as §1
Trichoderma koningii [18] = test: Antifungal activity against Trichoderma koningii assessed as radial growth at 0.5% after 24 hrs by poison food technique of Flack relative to control; format: functional; in short: as §1
Trichoderma koningii [19] = test: Antifungal activity against Trichoderma koningii assessed as radial growth at 1% after 24 hrs by poison food technique of Flack relative to control; format: functional; in short: as §1
Trichoderma koningii [20] = test: Antifungal activity against Trichoderma koningii assessed as radial growth at 3% after 24 hrs by poison food technique of Flack relative to control; format: functional; in short: as §1
Trichoderma koningii [21] = test: Antifungal activity against Trichoderma koningii assessed as radial growth at 5% after 24 hrs by poison food technique of Flack relative to control; format: functional; in short: as §1
Trichoderma koningii [22] = test: Antifungal activity against Trichoderma koningii assessed as radial growth at 7% after 24 hrs by poison food technique of Flack relative to control; format: functional; in short: as §1
Trichoderma koningii [23] = test: Antifungal activity against Trichoderma koningii assessed as radial growth at 0.5% after 48 hrs by poison food technique of Flack relative to control; format: functional; in short: as §1
Trichoderma koningii [24] = test: Antifungal activity against Trichoderma koningii assessed as radial growth at 1% after 48 hrs by poison food technique of Flack relative to control; format: functional; in short: as §1
Trichoderma koningii [25] = test: Antifungal activity against Trichoderma koningii assessed as radial growth at 3% after 48 hrs by poison food technique of Flack relative to control; format: functional; in short: as §1
Trichoderma koningii [26] = test: Antifungal activity against Trichoderma koningii assessed as radial growth at 5% after 48 hrs by poison food technique of Flack relative to control; format: functional; in short: as §1
Trichoderma koningii [27] = test: Antifungal activity against Trichoderma koningii assessed as radial growth at 0.5% after 72 hrs by poison food technique of Flack relative to control; format: functional; in short: as §1
Trichoderma hamatum [28] = test: Antifungal activity against Trichoderma hamatum assessed as radial growth at 7% after 24 hrs by poison food technique of Flack; format: functional, organism-based
In short: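 Poisoned-food method: acetone stock mixed into molten sterilized potato dextrose agar to final 0.5, 1, 3, 5 or 7%, poured into 90 mm plates. Plates were inoculated with a 9 mm mycelial disc from a 4-day-old pure culture and incubated at 25 ± 1 °C. Colony diameter (mm) was read every 24 h; mean of three replicates.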

Aspergillus niger [29] = test: Antifungal activity against Aspergillus niger assessed as radial growth at 0.5% after 24 hrs by poison food technique of Flack relative to control; format: functional
Aspergillus niger [30] = test: Antifungal activity against Aspergillus niger assessed as radial growth at 1% after 24 hrs by poison food technique of Flack relative to control; format: functional
Aspergillus niger [31] = test: Antifungal activity against Aspergillus niger assessed as radial growth at 3% after 24 hrs by poison food technique of Flack relative to control; format: functional
Aspergillus niger [32] = test: Antifungal activity against Aspergillus niger assessed as radial growth at 5% after 24 hrs by poison food technique of Flack relative to control; format: functional
Aspergillus niger [33] = test: Antifungal activity against Aspergillus niger assessed as radial growth at 7% after 24 hrs by poison food technique of Flack relative to control; format: functional
Aspergillus niger [34] = test: Antifungal activity against Aspergillus niger assessed as radial growth at 0.5% after 48 hrs by poison food technique of Flack relative to control; format: functional
Aspergillus niger [35] = test: Antifungal activity against Aspergillus niger assessed as radial growth at 1% after 48 hrs by poison food technique of Flack relative to control; format: functional
Aspergillus niger [36] = test: Antifungal activity against Aspergillus niger assessed as radial growth at 3% after 48 hrs by poison food technique of Flack relative to control; format: functional
Aspergillus niger [37] = test: Antifungal activity against Aspergillus niger assessed as radial growth at 5% after 48 hrs by poison food technique of Flack relative to control; format: functional
Aspergillus niger [38] = test: Antifungal activity against Aspergillus niger assessed as radial growth at 7% after 48 hrs by poison food technique of Flack relative to control; format: functional
Aspergillus niger [39] = test: Antifungal activity against Aspergillus niger assessed as radial growth at 0.5% after 72 hrs by poison food technique of Flack relative to control; format: functional
Aspergillus niger [40] = test: Antifungal activity against Aspergillus niger assessed as radial growth at 1% after 72 hrs by poison food technique of Flack relative to control; format: functional
Aspergillus niger [41] = test: Antifungal activity against Aspergillus niger assessed as radial growth at 5% after 72 hrs by poison food technique of Flack relative to control; format: functional
Aspergillus niger [42] = test: Antifungal activity against Aspergillus niger assessed as radial growth at 7% after 72 hrs by poison food technique of Flack relative to control; format: functional
Trichoderma hamatum [43] = test: Antifungal activity against Trichoderma hamatum; format: functional
Trichoderma koningii [44] = test: Antifungal activity against Trichoderma koningii; format: functional
Aspergillus niger [45] = test: Antifungal activity against Aspergillus niger; format: functional

MIC (Trichoderma hamatum [43]): 0.025 µg/mL (≈ 0.096 µM)
MIC (Trichoderma koningii [44]): 0.025 µg/mL (≈ 0.096 µM)
MIC (Aspergillus niger [45]): 0.025 µg/mL (≈ 0.096 µM)
SMILES: CCOC(=O)C1=C(C)NC(=O)NC1c1ccccc1 (stereo not given)
inhibition (INH) (Trichoderma koningii [1]): 10.86%
inhibition (INH) (Trichoderma koningii [2]): 70.18%
inhibition (INH) (Trichoderma koningii [3]): 91.53%
inhibition (INH) (Trichoderma koningii [4]): 95.52%
inhibition (INH) (Trichoderma hamatum [5]): 11.32%
inhibition (INH) (Trichoderma hamatum [6]): 24.96%
inhibition (INH) (Trichoderma hamatum [7]): 82.12%
inhibition (INH) (Trichoderma hamatum [8]): 100%
inhibition (INH) (Trichoderma hamatum [9]): 100%
inhibition (INH) (Trichoderma hamatum [10]): 32.99%
inhibition (INH) (Trichoderma hamatum [11]): 21.94%
inhibition (INH) (Trichoderma hamatum [12]): 72.02%
inhibition (INH) (Trichoderma hamatum [13]): 2.46%
inhibition (INH) (Trichoderma hamatum [14]): 12.34%
inhibition (INH) (Trichoderma hamatum [15]): 63.38%
inhibition (INH) (Trichoderma hamatum [16]): 93.2%
inhibition (INH) (Trichoderma hamatum [17]): 100%
inhibition (INH) (Trichoderma koningii [18]): 5.66%
inhibition (INH) (Trichoderma koningii [19]): 12.09%
inhibition (INH) (Trichoderma koningii [20]): 100%
inhibition (INH) (Trichoderma koningii [21]): 100%
inhibition (INH) (Trichoderma koningii [22]): 100%
inhibition (INH) (Trichoderma koningii [23]): 18.25%
inhibition (INH) (Trichoderma koningii [24]): 20.63%
inhibition (INH) (Trichoderma koningii [25]): 62.31%
inhibition (INH) (Trichoderma koningii [26]): 100%
inhibition (INH) (Trichoderma koningii [27]): 1.59%
Activity (Trichoderma hamatum [28]): Active
inhibition (INH) (Aspergillus niger [29]): 0%
inhibition (INH) (Aspergillus niger [30]): 30.55%
inhibition (INH) (Aspergillus niger [31]): 69.44%
inhibition (INH) (Aspergillus niger [32]): 84.72%
inhibition (INH) (Aspergillus niger [33]): 100%
inhibition (INH) (Aspergillus niger [34]): 0%
inhibition (INH) (Aspergillus niger [35]): 0%
inhibition (INH) (Aspergillus niger [36]): 52.83%
inhibition (INH) (Aspergillus niger [37]): 81.17%
inhibition (INH) (Aspergillus niger [38]): 79.36%
inhibition (INH) (Aspergillus niger [39]): 0%
inhibition (INH) (Aspergillus niger [40]): 0%
inhibition (INH) (Aspergillus niger [41]): 73.29%
inhibition (INH) (Aspergillus niger [42]): 76.7%
